Experimental data as given in ChEMBL document CHEMBL4680254, “Design, synthesis and discovery of 2(1H)-quinolone derivatives for the treatment of pulmonary fibrosis through inhibition of TGF-β/smad dependent and independent pathway” (Eur J Med Chem, 2020).
Active and inactive are the calls of the source. The rule behind the calls is not given here.

How the values were obtained:
[1] = Effect on total […] expression in TGFbeta-stimulated rat NRK-49F at 20 to 40 uM preincubated for 1 to 2 hrs followed by TGF-beta stimulation and measured after 1 hr by Western blot analysis; conditions: dose lower 20 µM, time lower 2 hrs, dose upper 40 µM, time upper 3 hrs
Procedure, shortened: (§1)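 NRK-49F cells were pretreated with or without compound (20 and 40 µM) for 1 or 2 h, then stimulated with TGF-β 5 ng/mL for 1 h. Lysates were made in RIPA with PMSF and protease inhibitors, and 30–40 µg protein was run on 10–12% SDS-PAGE and moved to PVDF. Blots were probed for phospho- and total Smad2, Smad3, p38 and ERK1/2, with GAPDH as loading control and ECL detection.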

[2] = system: Mus musculus; assay: Anti-fibrotic activity in C57BL/6 mouse model of bleomycin-induced lung fibrosis assessed as protection of alveolar tissue structure at 50 to 100 mg/kg, po administered for 30 days starting from day 1 post bleomycin treatment by hematoxylin and eosin staining based microscopic analysis; type: functional, organism-based; conditions: dose 50-100 mg/kg, time 30.0 day
Procedure, shortened: (§2)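 Male C57BL/6 mice, 8 weeks old, n=10 per group; lung fibrosis from one intratracheal instillation of bleomycin 3 U/kg in 0.075 mL saline, saline-only controls. Daily oral dosing days 1–30 (prevention) or days 8–21 (treatment). Left lungs fixed in 10% formalin 24 h, paraffin-embedded, 5 µm sections stained with H&E (also Masson's trichrome) and examined by microscopy.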

[3] = Effect on total Smad3 expression in TGFbeta-stimulated rat NRK-49F at 20 to 40 uM preincubated for 1 to 2 hrs followed by TGF-beta stimulation and measured after 1 hr by Western blot analysis; conditions: dose lower 20 µM, time lower 2 hrs, dose upper 40 µM, time upper 3 hrs; procedure, shortened: as §1
[4] = biological target: Mothers against decapentaplegic homolog 3 (Rattus norvegicus) (UniProt P84025); assay: Inhibition of TGF-beta induced SMAD3 phosphorylation in rat NRK-49F cells at 20 to 40 uM pretreated with compound for 1 to 2 hrs followed by TGF-beta stimulation for 1 hr by Western blot analysis; type: cell-based; conditions: dose 20-40 µM, time 2-3 hrs; procedure, shortened: as §1
Mothers against decapentaplegic homolog 3 (Rattus norvegicus), sequence (P84025 whole entry, looked up): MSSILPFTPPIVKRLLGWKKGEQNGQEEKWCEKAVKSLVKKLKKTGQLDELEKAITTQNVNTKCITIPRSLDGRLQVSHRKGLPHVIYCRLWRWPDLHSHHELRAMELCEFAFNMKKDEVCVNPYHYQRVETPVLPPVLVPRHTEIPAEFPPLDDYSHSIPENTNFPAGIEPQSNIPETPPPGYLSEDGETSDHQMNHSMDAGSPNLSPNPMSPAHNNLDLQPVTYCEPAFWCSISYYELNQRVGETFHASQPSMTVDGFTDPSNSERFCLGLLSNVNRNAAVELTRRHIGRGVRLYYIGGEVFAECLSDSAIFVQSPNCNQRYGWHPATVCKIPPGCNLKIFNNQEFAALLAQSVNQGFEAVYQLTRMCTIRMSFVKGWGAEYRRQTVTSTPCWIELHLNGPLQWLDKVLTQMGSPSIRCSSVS

[5] = AUC (0 to t) in Sprague-Dawley rat at 5 mg/kg, po; type: ADME, organism-based; set-up: dose 5 mg/kg; conditions: in vivo
Procedure, shortened: (§3)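 Rats received a single 5 mg/kg dose, either intravenously or orally. AUC0-t was derived from plasma concentration–time curves after that one dose. n = 5 per the reported oral data.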

[6] = system: Mus musculus; assay: Anti-fibrotic activity in C57BL/6 mouse model of bleomycin-induced lung fibrosis assessed as suppression of smad3 phosphorylation level in lung at 50 to 100 mg/kg, po administered for 30 days starting from day 1 post bleomycin treatment by immunohistochemistry staining based microscopic analysis; type: functional, organism-based; conditions: dose 50-100 mg/kg, time 30.0 day
Procedure, shortened: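 Male C57BL/6 mice, 8 weeks, got intratracheal bleomycin 3 U/kg in 0.075 mL saline, then daily oral dosing days 1–30. Left lungs were formalin-fixed (10%, 24 h) and paraffin-embedded; 5 µm sections were incubated with antibody at 4 °C overnight for immunohistochemistry of phospho-Smad3 and imaged by microscopy.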

[7] = system: NRK-49F; assay: Inhibition of TGF-beta-induced alpha-SMA protein expression in rat NRK-49F cells at 20 to 40 uM incubated for 24 hrs by Western blotting analysis; type: functional, cell-based; conditions: dose 20-40 µM
[8] = AUC (0 to t) in Sprague-Dawley rat at 5 mg/kg, iv; type: ADME, organism-based; set-up: dose 5 mg/kg; conditions: in vivo; procedure, shortened: as §3
[9] = Half life in Sprague-Dawley rat at 5 mg/kg, iv; type: ADME, organism-based; conditions: in vivo
Procedure, shortened: (§4)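 Rats were given a single 5 mg/kg dose intravenously or orally, and plasma concentration–time curves were followed. t1/2, tmax, AUC0-t and oral bioavailability (n = 5) were derived from these curves.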

[10] = system: NRK-49F; assay: Inhibition of TGF-beta-induced collagen accumulation in rat NRK-49F cells at 10 uM incubated for 2 days by PSR staining based microscopic analysis relative to control; type: functional; conditions: 48 h, time 2 day
Procedure, shortened: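 NRK-49F cells were grown 3 days in DMEM with 5% FBS, then 2 days in DMEM with 1% ITS. Next came 2 days with TGF-β 5 ng/ml plus or minus compound 10 µM. Cells were fixed in 4% paraformaldehyde and stained 4 h with 0.1% Picrosirius Red, then rinsed with acetic acid. Dye was eluted with 0.1 M NaOH and OD read at 540 nm. Inhibition = […] ×100%, in triplicate.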

[11] = Effect on total Smad2 expression in TGFbeta-stimulated rat NRK-49F at 20 to 40 uM preincubated for 1 to 2 hrs followed by TGF-beta stimulation and measured after 1 hr by Western blot analysis; conditions: dose lower 20 µM, time lower 2 hrs, dose upper 40 µM, time upper 3 hrs; procedure, shortened: as §1
[12] = system: Mus musculus; assay: Anti-fibrotic activity in C57BL/6 mouse model of bleomycin-induced lung fibrosis assessed as reduction in inflammatory cell infiltration at 50 to 100 mg/kg, po administered for 30 days starting from day 1 post bleomycin treatment by hematoxylin and eosin staining based microscopic analysis; type: functional, organism-based; conditions: dose 50-100 mg/kg, time 30.0 day; procedure, shortened: as §2
[13] = system: Mus musculus; assay: Anti-fibrotic activity in C57BL/6 mouse model of bleomycin-induced lung fibrosis assessed as survival rate at 50 mg/kg, po administered for […] starting from day 8 post bleomycin treatment; type: functional, organism-based; conditions: time 14.0 day
Procedure, shortened: (§5)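 Survival was followed in male C57BL/6 mice (8 weeks, n=10 per group) after one intratracheal bleomycin dose of 3 U/kg in 0.075 mL saline. Oral dosing was daily, days 1–30 (prevention) or days 8–21 (treatment), with survival curves plotted.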

[14] = system: NRK-49F; assay: Inhibition of TGF-beta induced p38 phosphorylation in rat NRK-49F cells at 20 to 40 uM pretreated with compound for 1 to 2 hrs followed by TGF-beta stimulation for 1 hr by Western blot analysis; type: cell-based; conditions: dose 20-40 µM, time 2-3 hrs; procedure, shortened: as §1
[15] = biological target: Mitogen-activated protein kinase 1 and 3 (ERK2 and ERK1) (Rattus norvegicus) (UniProt P63086+P21708); assay: Inhibition of TGF-beta induced ERK1/2 phosphorylation in rat NRK-49F cells at 20 to 40 uM pretreated with compound for 1 to 2 hrs followed by TGF-beta stimulation for 1 hr by Western blot analysis; type: cell-based; conditions: dose 20-40 µM, time 2-3 hrs; procedure, shortened: as §1
Mitogen-activated protein kinase 1 and 3 (ERK2 and ERK1) (Rattus norvegicus), sequence (P21708 whole entry, looked up): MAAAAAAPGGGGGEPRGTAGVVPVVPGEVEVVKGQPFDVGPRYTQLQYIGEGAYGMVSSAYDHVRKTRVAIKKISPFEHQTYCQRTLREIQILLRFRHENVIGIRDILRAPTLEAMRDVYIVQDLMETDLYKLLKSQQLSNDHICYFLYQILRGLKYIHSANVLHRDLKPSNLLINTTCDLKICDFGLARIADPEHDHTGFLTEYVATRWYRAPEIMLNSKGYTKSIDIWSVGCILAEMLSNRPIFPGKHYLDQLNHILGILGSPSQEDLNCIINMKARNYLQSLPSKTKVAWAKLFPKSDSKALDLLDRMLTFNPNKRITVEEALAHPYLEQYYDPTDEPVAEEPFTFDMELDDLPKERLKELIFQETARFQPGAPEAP
Mitogen-activated protein kinase 1 and 3 (ERK2 and ERK1) (Rattus norvegicus), sequence (P63086 whole entry, looked up): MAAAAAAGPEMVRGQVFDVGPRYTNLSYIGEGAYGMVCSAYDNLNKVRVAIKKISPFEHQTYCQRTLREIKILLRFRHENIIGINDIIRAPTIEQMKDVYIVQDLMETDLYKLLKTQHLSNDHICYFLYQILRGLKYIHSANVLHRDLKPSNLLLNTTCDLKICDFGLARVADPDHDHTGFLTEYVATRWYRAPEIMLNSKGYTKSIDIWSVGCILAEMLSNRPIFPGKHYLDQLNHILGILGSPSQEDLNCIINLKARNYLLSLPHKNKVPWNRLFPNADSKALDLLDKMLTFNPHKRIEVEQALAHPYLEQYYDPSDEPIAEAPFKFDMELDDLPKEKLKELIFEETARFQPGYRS

[16] = Cytotoxicity against rat NRK-49F cells assessed as cell survival rate at 10 uM incubated for 72 hrs by MTT assay; type: cell-based; conditions: read-out: Activity
Procedure, shortened: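 NRK-49F cells were seeded at 0.5×10^5 cells/ml, cultured overnight, then exposed to compound 10 µM for 72 h. MTT was added and incubated 4 h, formazan dissolved in DMSO and absorbance read. Survival = (treated − zero)/(blank − zero) A ×100%, done in triplicate.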

[17] = Tmax in Sprague-Dawley rat at 5 mg/kg, iv; type: ADME, organism-based; conditions: in vivo; procedure, shortened: as §4
[18] = Tmax in Sprague-Dawley rat at 5 mg/kg, po; type: ADME, organism-based; conditions: in vivo; procedure, shortened: as §4
[19] = system: Mus musculus; assay: Anti-fibrotic activity in C57BL/6 mouse model of bleomycin-induced lung fibrosis assessed as reduction in collagen deposition by measuring hydroxyproline content in lung at 50 to 100 mg/kg, po administered for 30 days starting from day 1 post bleomycin treatment; type: functional, organism-based; conditions: dose 50-100 mg/kg, time 30.0 day
Procedure, shortened: (§6)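 In the bleomycin mouse model (male C57BL/6, 8 weeks, 3 U/kg intratracheal in saline, n=10 per group), daily oral dosing ran days 1–30 or days 8–21. Right lungs were dried, acid hydrolysed, filtered and brought to pH 6.5–8.0. Hydroxyproline was read by chloramine-T spectrophotometry with a kit.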

[20] = Effect on total p38 expression in TGFbeta-stimulated rat NRK-49F at 20 to 40 uM preincubated for 1 to 2 hrs followed by TGF-beta stimulation and measured after 1 hr by Western blot analysis; type: tissue-based; conditions: dose lower 20 µM, time lower 2 hrs, dose upper 40 µM, time upper 3 hrs; procedure, shortened: as §1
[21] = system: L929; assay: Antimigratory activity in mouse L929 cells assessed as inhibition of TGF-beta-induced cell migration at 10 uM incubated for 24 hrs by wound healing assay; type: functional, cell-based
Procedure, shortened: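 Mouse L929 fibroblasts (MEM, 10% FBS, 37 °C, 5% CO₂) were grown to confluence and scratched with a pipette tip to a 100 µm wound. They were then kept in serum-free medium with or without TGF-β 5 ng/ml and compound 10 µM for 24 h. Wounds were imaged by light microscopy at 0, 12 and 24 h.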

[22] = system: Mus musculus; assay: Anti-fibrotic activity in C57BL/6 mouse model of bleomycin-induced lung fibrosis assessed as reduction in collagen deposition by measuring hydroxyproline content in lung at 100 mg/kg, po administered for […] starting from day 8 post bleomycin treatment; type: functional, organism-based; conditions: time 14.0 day; procedure, shortened: as §6
[23] = Half life in Sprague-Dawley rat at 5 mg/kg, po; type: ADME, organism-based; conditions: in vivo; procedure, shortened: as §4
[24] = system: Mus musculus; assay: Anti-fibrotic activity in C57BL/6 mouse model of bleomycin-induced lung fibrosis assessed as protection of alveolar tissue structure at 100 mg/kg, po administered for […] starting from day 8 post bleomycin treatment by hematoxylin and eosin staining based microscopic analysis; type: functional, organism-based; conditions: time 14.0 day; procedure, shortened: as §2
[25] = biological target: Mothers against decapentaplegic homolog 2 (Rattus norvegicus) (UniProt O70436); assay: Inhibition of TGF-beta induced SMAD2 phosphorylation in rat NRK-49F cells at 20 to 40 uM pretreated with compound for 1 to 2 hrs followed by TGF-beta stimulation for 1 hr by Western blot analysis; type: cell-based; conditions: dose 20-40 µM, time 2-3 hrs; procedure, shortened: as §1
Mothers against decapentaplegic homolog 2 (Rattus norvegicus), sequence (O70436 whole entry): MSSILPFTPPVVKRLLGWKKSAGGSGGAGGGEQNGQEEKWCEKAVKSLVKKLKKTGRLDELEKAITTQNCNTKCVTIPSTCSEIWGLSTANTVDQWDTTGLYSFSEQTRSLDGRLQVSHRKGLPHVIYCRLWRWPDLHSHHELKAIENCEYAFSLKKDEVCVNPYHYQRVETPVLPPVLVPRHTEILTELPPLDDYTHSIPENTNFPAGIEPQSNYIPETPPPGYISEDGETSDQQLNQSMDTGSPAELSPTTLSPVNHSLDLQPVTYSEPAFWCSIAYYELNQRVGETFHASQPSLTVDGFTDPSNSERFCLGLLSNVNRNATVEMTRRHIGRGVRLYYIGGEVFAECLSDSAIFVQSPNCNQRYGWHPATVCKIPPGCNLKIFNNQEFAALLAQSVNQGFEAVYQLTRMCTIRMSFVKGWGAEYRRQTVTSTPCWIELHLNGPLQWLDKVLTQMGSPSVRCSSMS

[26] = system: NRK-49F; assay: Inhibition of TGF-beta-induced collagen-1 protein expression in rat NRK-49F cells at 20 to 40 uM incubated for 24 hrs by Western blotting analysis; type: functional, cell-based; conditions: dose 20-40 µM
[27] = Oral bioavailability in Sprague-Dawley rat at 5 mg/kg; type: ADME, organism-based; conditions: in vivo; procedure, shortened: as §4
[28] = system: Mus musculus; assay: Anti-fibrotic activity in C57BL/6 mouse model of bleomycin-induced lung fibrosis assessed as survival rate at 50 to 100 mg/kg, po administered for 30 days starting from day 1 post bleomycin treatment; type: functional, organism-based; conditions: dose 50-100 mg/kg, time 30.0 day; procedure, shortened: as §5
[29] = system: Mus musculus; assay: Anti-fibrotic activity in C57BL/6 mouse model of bleomycin-induced lung fibrosis assessed as survival rate at 50 mg/kg, po administered for 30 days starting from day 1 post bleomycin treatment; type: functional, organism-based; conditions: time 30.0 day; procedure, shortened: as §5
[30] = system: Mus musculus; assay: Anti-fibrotic activity in C57BL/6 mouse model of bleomycin-induced lung fibrosis assessed as protection of alveolar tissue structure at 50 mg/kg, po administered for 30 days starting from day 1 post bleomycin treatment by hematoxylin and eosin staining based microscopic analysis; type: functional, organism-based; conditions: time 30.0 day; procedure, shortened: as §2
[31] = system: Mus musculus; assay: Anti-fibrotic activity in C57BL/6 mouse model of bleomycin-induced lung fibrosis assessed as protection of alveolar tissue structure at 50 mg/kg, po administered from day 8 to day 21 post bleomycin treatment by hematoxylin and eosin staining based microscopic analysis; conditions: time 14.0 day
[32] = system: Mus musculus; assay: Anti-fibrotic activity in C57BL/6 mouse model of bleomycin-induced lung fibrosis assessed as reduction in collagen deposition by measuring hydroxyproline content in lung at 50 mg/kg, po administered for […] starting from day 8 post bleomycin treatment; type: functional, organism-based; conditions: time 14.0 day; procedure, shortened: as §6
[33] = system: Mus musculus; assay: Anti-fibrotic activity in C57BL/6 mouse model of bleomycin-induced lung fibrosis assessed as reduction in collagen deposition by measuring hydroxyproline content in lung at 50 mg/kg, po administered for 30 days starting from day 1 post bleomycin treatment; type: functional, organism-based; conditions: time 30.0 day; procedure, shortened: as §6
[34] = system: Mus musculus; assay: Anti-fibrotic activity in C57BL/6 mouse model of bleomycin-induced lung fibrosis assessed as reduction in inflammatory cell infiltration at 50 mg/kg, po administered for 30 days starting from day 1 post bleomycin treatment by hematoxylin and eosin staining based microscopic analysis; type: functional, organism-based; conditions: time 30.0 day; procedure, shortened: as §2

## O=C(CN1CCN(C(=O)C2CC2)CC1)Nc1ccc(Oc2cc(=O)[nH]c3ccccc23)c(F)c1
[1]
  Activity: Non-Toxic
[2]
  Activity: Active
[3]
  Activity: Non-Toxic
[4]
  inhibition: Dose-dependent effect
[5]
  AUC(0-t): 5460 ng·h/mL
[6]
  Activity: Active
[7]
  inhibition: Active
[8]
  AUC(0-t): 13100 ng·h/mL
[9]
  half-life: 4.39 h
[10]
  inhibition at 10 µM: 87.5%
[11]
  Activity: Non-Toxic
[12]
  Activity: Active
[13]
  Activity: Active
[14]
  inhibition: Active
[15]
  inhibition: Active
[16]
  viability at 72 h, 10 µM: 97.5%
[17]
  Tmax: 4.8 min
[18]
  Tmax: 4.33 h
[19]
  Activity: Active
[20]
  Activity: Non-Toxic
[21]
  inhibition: Active
[22]
  Activity: Active
[23]
  half-life: 3.5 h
[24]
  Activity: Active
[25]
  inhibition: Dose-dependent effect
[26]
  inhibition: Active
[27]
  bioavailability: 41.5%
[28]
  Activity: Active

## COC(=O)c1ccc2c(c1)NC(=O)/C2=C(\Nc1ccc(N(C)C(=O)CN2CCN(C)CC2)cc1)c1ccccc1 [NINTEDANIB]
[7]
  inhibition: Active
[29]
  Activity: Active
[30]
  Activity: Active
[10]
  inhibition at 10 µM: 95.5%
[31]
  Activity: inactive
[32]
  Activity: inactive
[33]
  Activity: Active
[34]
  Activity: Active
[21]
  inhibition: Active
[26]
  inhibition: Active
[27]
  bioavailability: 12%
